Laboratory results published in ChEMBL document CHEMBL1156683, “Basic 3-hydroxypyridin-4-ones: potential antimalarial agents” (Eur J Med Chem, 2008).

How the values were obtained:
Plasmodium falciparum = experiment: Antimalarial activity against chloroquine-resistant Plasmodium falciparum TM267TR after 24 hrs by [3H]hypoxanthine; format: functional, organism-based
Summary of the method: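 Clone maintained in human red cells in RPMI 1640 with 10% human serum, 25 mM HEPES and 25 mM NaHCO₃. Cultures were sorbitol-synchronized, washed, then diluted with normal red cells to 1% hematocrit and 0.5% parasitemia. Incubated with serial dilutions of chelator. ³H-hypoxanthine pulse for a further 18 h, then harvested and counted by scintillation. IC₅₀ by non-linear regression of triplicate dose-response curves.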

Rattus norvegicus [1] = experiment: Iron-clearing efficiency in po dosed [59Fe]ferritin-loaded Wistar rat assessed as iron mobilization; format: functional
Summary of the method: (§1)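 Male Wistar rats, normal, fasted, 190–230 g. Hepatocytes labelled with ⁵⁹Fe by tail-vein [⁵⁹Fe]ferritin; chelator given orally 1 h later, controls received water. Individual metabolic cages collected urine and faeces; food allowed 1 h after dosing, water unrestricted. Killed 24 h after ferritin; liver and gastrointestinal tract with contents and faeces gamma counted.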

[2] = Partition coefficient, log P of the compound; format: physicochemical; conditions: octanol/water
Summary of the method: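 Calculated from the measured octanol/MOPS pH 7.4 distribution coefficient divided by the fraction of neutral species at pH 7.4, which is derived from the measured pKa values.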

[3] = Octanol-MOPS buffer distribution coefficient, DC at pH 7.4; format: physicochemical; conditions: octanol/water
Summary of the method: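 Automated continuous-flow filter-probe method, 1-octanol versus 50 mM MOPS buffer pH 7.4, phases mutually presaturated. Compound dissolved in buffer to absorbance 0.5–1.5 units at a preselected wavelength; aqueous phase separated by hydrophilic cellulose filter and read by absorbance. n = 5.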

Rattus norvegicus [4] = experiment: Iron-clearing efficiency in po dosed [59Fe]ferritin-loaded Wistar rat assessed as iron removal; format: functional; summary of the method: as §1
[5] = Dissociation constant, pKa corresponding to dissociation of the 3-hydroxyl group by spectrophotometric titration; format: physicochemical
Summary of the method: (§2)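 Ligand protonation constants from an automated titration system, potentiometric and spectrophotometric read-outs. Values optimized by non-linear least-squares regression, accuracy ±0.02 pH unit.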

[6] = Dissociation constant, pKa corresponding to dissociation of the 3-hydroxyl group by potentiometric titration; format: physicochemical; summary of the method: as §2
[7] = Dissociation constant, pKa corresponding to deprotonation of the basic substituent by spectrophotometric titration; format: physicochemical; summary of the method: as §2
[8] = Dissociation constant, pKa corresponding to deprotonation of the basic substituent by potentiometric titration; format: physicochemical; summary of the method: as §2
[9] = Dissociation constant, pKa corresponding to protonation of the 4-hydroxy group by spectrophotometric titration; format: physicochemical; summary of the method: as §2
[10] = Dissociation constant, pKa corresponding to protonation of the 4-hydroxy group by potentiometric titration; format: physicochemical; summary of the method: as §2

## CCn1ccc(=O)c(O)c1C(C)O (stereo unspecified)
Plasmodium falciparum
  IC50: 45 µM
Rattus norvegicus [1]
  Activity: 48.4%
[2]
  logP: -0.557
[3]
  D: 0.266
Rattus norvegicus [4]
  Activity: 44.5%

## Cn1c(CO)cc(=O)c(O)c1CN1CCCCC1
Plasmodium falciparum
  IC50: 29 µM
[5]
  pKa: 10.4
[6]
  pKa: 10.5
[7]
  pKa: 6.67
[2]
  logP: 0.295
[8]
  pKa: 6.74
[9]
  pKa: 2.41
[3]
  D: 1.636
[10]
  pKa: 2.14

## Cn1c(CO)cc(=O)c(O)c1CN1CCOCC1
Plasmodium falciparum
  IC50: 35 µM
[5]
  pKa: 9.75
[6]
  pKa: 9.77
[7]
  pKa: 4.99
[2]
  logP: -0.765
[8]
  pKa: 5.1
[9]
  pKa: 2.14
[3]
  D: 0.17
[10]
  pKa: 1.98

## Cc1c(O)c(=O)ccn1CCN1CCCCC1
Plasmodium falciparum
  IC50: 35 µM
[5]
  pKa: 9.71
[6]
  pKa: 9.63
Rattus norvegicus [1]
  Activity: 22.7%
[7]
  pKa: 7.47
[2]
  logP: 0.31
[8]
  pKa: 7.42
[9]
  pKa: 2.88
[3]
  D: 0.96
[10]
  pKa: 2.77
Rattus norvegicus [4]
  Activity: 18.8%

## O=c1ccn(CCN2CCCCC2)c(CO)c1O
Plasmodium falciparum
  IC50: 10 µM
[5]
  pKa: 9.24
[6]
  pKa: 9.28
Rattus norvegicus [1]
  Activity: 23.3%
[7]
  pKa: 7.43
[2]
  logP: 0.019
[8]
  pKa: 7.35
[9]
  pKa: 2.2
[3]
  D: 0.501
[10]
  pKa: 2.25
Rattus norvegicus [4]
  Activity: 19.4%

## Cc1c(O)c(=O)ccn1CCN(C)C
Plasmodium falciparum
  IC50: 80 µM
[5]
  pKa: 9.58
[6]
  pKa: 9.75
Rattus norvegicus [1]
  Activity: 13%
[7]
  pKa: 7.02
[2]
  logP: -0.657
[8]
  pKa: 7.05
[9]
  pKa: 2.86
[3]
  D: 0.154
[10]
  pKa: 2.74
Rattus norvegicus [4]
  Activity: 9.1%

## Cn1cc(O)c(=O)cc1CN1CCCCC1
Plasmodium falciparum
  IC50: 31 µM
[5]
  pKa: 8.86
[6]
  pKa: 8.85
[7]
  pKa: 6.72
[2]
  logP: 0.64
[8]
  pKa: 6.74
[9]
  pKa: 2.16
[3]
  D: 3.493
[10]
  pKa: 2.15

## CC(O)c1c(O)c(=O)ccn1CCN1CCCCC1 (stereo unspecified)
Plasmodium falciparum
  IC50: 8 µM
[5]
  pKa: 8.73
[6]
  pKa: 8.7
Rattus norvegicus [1]
  Activity: 23.1%
[7]
  pKa: 7.35
[2]
  logP: 0.242
[8]
  pKa: 7.37
[9]
  pKa: 2.14
[3]
  D: 0.908
[10]
  pKa: 2.17
Rattus norvegicus [4]
  Activity: 19.2%

## CCc1c(O)c(=O)ccn1CCCn1ccnc1
Plasmodium falciparum
  IC50: 65 µM
[5]
  pKa: 9.66
[6]
  pKa: 9.71
Rattus norvegicus [1]
  Activity: 6.8%
[7]
  pKa: 6.47
[2]
  logP: -0.326
[8]
  pKa: 6.55
[9]
  pKa: 3.15
[3]
  D: 0.42
[10]
  pKa: 3.09
Rattus norvegicus [4]
  Activity: 2.9%

## Cc1c(O)c(=O)ccn1CCCn1ccnc1
Plasmodium falciparum
  IC50: 85 µM
[5]
  pKa: 9.82
[6]
  pKa: 9.92
Rattus norvegicus [1]
  Activity: 5.3%
[7]
  pKa: 6.71
[2]
  logP: -0.392
[8]
  pKa: 6.6
[9]
  pKa: 3.08
[3]
  D: 0.344
[10]
  pKa: 3.13
Rattus norvegicus [4]
  Activity: 1.4%

## CCN(CC)CCn1ccc(=O)c(O)c1C
Plasmodium falciparum
  IC50: 50 µM
[5]
  pKa: 9.6
[6]
  pKa: 9.65
Rattus norvegicus [1]
  Activity: 12.4%
[7]
  pKa: 7.5
[2]
  logP: 0.059
[8]
  pKa: 7.53
[9]
  pKa: 2.66
[3]
  D: 0.493
[10]
  pKa: 2.63
Rattus norvegicus [4]
  Activity: 8.5%

## CCc1c(O)c(=O)ccn1CCN1CCCCC1
Plasmodium falciparum
  IC50: 25 µM
[5]
  pKa: 9.7
[6]
  pKa: 9.67
Rattus norvegicus [1]
  Activity: 30.4%
[7]
  pKa: 7.38
[2]
  logP: 0.946
[8]
  pKa: 7.34
[9]
  pKa: 2.74
[3]
  D: 4.591
[10]
  pKa: 2.73
Rattus norvegicus [4]
  Activity: 26.5%

## Cc1c(O)c(=O)ccn1CCN1CCOCC1
Plasmodium falciparum
  IC50: 50 µM
[5]
  pKa: 9.68
[6]
  pKa: 9.71
[7]
  pKa: 4.91
[2]
  logP: -0.909
[8]
  pKa: 4.89
[9]
  pKa: 2.64
[3]
  D: 0.122
[10]
  pKa: 2.67

## Cc1cc(=O)c(O)c(CN2CCCCC2)n1C
Plasmodium falciparum
  IC50: 23 µM
[5]
  pKa: 10.3
[6]
  pKa: 10.8
[7]
  pKa: 6.98
[2]
  logP: 0.559
[8]
  pKa: 7.07
[9]
  pKa: 2.73
[3]
  D: 2.536
[10]
  pKa: 2.5

## CCc1c(O)c(=O)ccn1CCN(C)C
Plasmodium falciparum
  IC50: 85 µM
[5]
  pKa: 9.58
[6]
  pKa: 9.66
Rattus norvegicus [1]
  Activity: 20.3%
[7]
  pKa: 7.16
[2]
  logP: -0.114
[8]
  pKa: 6.88
[9]
  pKa: 2.68
[3]
  D: 0.538
[10]
  pKa: 2.62
Rattus norvegicus [4]
  Activity: 16.4%

## O=c1cc(CN2CCCCC2)n(CCN2CCCCC2)cc1O
Plasmodium falciparum
  IC50: 21.5 µM
[5]
  pKa: 8.95
[6]
  pKa: 8.83
[7]
  pKa: 7.6
[2]
  logP: 1.84
[8]
  pKa: 7.58
[9]
  pKa: 2.04
[3]
  D: 26.11
[10]
  pKa: 1.16

## Cc1cc(=O)c(O)c(CN2CCOCC2)n1C
Plasmodium falciparum
  IC50: 50 µM
[5]
  pKa: 9.72
[6]
  pKa: 10.1
[7]
  pKa: 4.82
[2]
  logP: -0.435
[8]
  pKa: 4.89
[9]
  pKa: 2.43
[3]
  D: 0.364
[10]
  pKa: 2.38

## CCc1c(O)c(=O)ccn1CC
Plasmodium falciparum
  IC50: 55 µM
Rattus norvegicus [1]
  Activity: 58.3%
[2]
  logP: 0.257
[3]
  D: 1.79
Rattus norvegicus [4]
  Activity: 54.4%

## Cc1c(O)c(=O)ccn1C [DEFERIPRONE]
Plasmodium falciparum
  IC50: 67.5 µM
Rattus norvegicus [1]
  Activity: 13.4%
[3]
  D: 0.17
Rattus norvegicus [4]
  Activity: 9.5%
